# Compound activity as filed in PubChem.
# CSC inhib = cancer stem cell viability inhibitors, primary screen, luminescence; cancer stem cell-like cells viability; inhibition, % at 7.5 µM; 300,000 tested, 1.1% active; in the data active = inhibition above about 75%; inconclusive = no clear call, values can overlap the other calls; tested in HMLE shEcad cells
# Mdm2 MdmX PPI = inhibitors of human Mdm2-MdmX association, primary screen, cell-based, luminescence, split luciferase, SaOS-2, uHTS; Protein Mdm4 (Homo sapiens) + E3 ubiquitin-protein ligase Mdm2 (Homo sapiens), …; SaOS-2 split-luciferase Mdm2/MdmX complementation; inhibition, % at 8 µM; 330,000 tested, 3% active; AID 485346, 2010;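 active = inhibition of at least 50% at 8 µM in the primary screen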
# SKKanGAS inh = S. pyogenes SKKanGAS growth inhibitors in kanamycin, primary screen, streptokinase expression inhibitor project, SKKanGAS strain, BacTiter-Glo luminescence. 6 h. inhibition, % at 7.5 µM. 300,000 tested, 1.3% active. AID 1662, 2009;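 active = mean replicate score, as percent of positive control median, at least 50; inconclusive = mean below 50 but one replicate at or above 50; inactive = mean and every replicate below 50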;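 also: strain carries kanamycin resistance gene driven by streptokinase promoter and grows in 40 µg/ml kanamycin; loss of luminescence reflects streptokinase promoter inhibition or plain growth inhibition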
# L major viab = Leishmania major promastigote growth inhibition, primary screen | AID 1063, 2008 | 200,000 tested, 9% active | inhibition, % at 10 µM | Leishmania major promastigotes, resazurin fluorescence viability; in the data active = inhibition above about 50%;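 also: promastigotes grown with compound for 44 hours at 28 °C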
# Beta cell apopt = inhibitors of cytokine-induced beta cell apoptosis, primary screen, luminescence | INS-1E cytokine-induced death, ATP luminescence, 48 h; percent of positive-control rescue, neutral wells zero | 300,000 tested, 0.8% active | protection from apoptosis, % (test concentration not listed);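 active = Every replicate reaches about 75%, or at least half do and their mean reaches it too, limit read from the data; inconclusive = At least half of replicates reach the limit but their mean does not; inactive = Under half of replicates reach the limit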;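 also: higher means more ATP so stronger rescue from cytokine killing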
# T cruzi repl = inhibitors of intracellular T. cruzi growth, primary screen, luminescence, NIH3T3 host cells; inhibition, % (no concentration beside the values); 300,000 tested, 1.4% active; AID 1885, 2009; T. cruzi beta-gal in NIH3T3, 90 h;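 active = mean inhibition across valid replicates above about 55%, limit read from the data; inconclusive = mean below that limit but half or more replicates reach it; inactive = mean below it, under half of replicates reach it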;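 also: signal also drops with host cell toxicity which is not excluded here; higher percent means less beta-gal luminescence so fewer parasites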
#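 Read-out: Parasite load inhibition, % | Test system: Mouse NIH/3T3 fibroblasts infected with β-gal-expressing T. cruzi Tulahuen C4 | Amount: 5,000 cells/well | Medium: DMEM, 2% fetal bovine serum | Signal: GalScreen β-gal luminescence, detergent lysis, 60 min | Timing: 3 h attach, ≥90 h co-culture | Also added: Tulahuen C4 trypomastigotes, 5000/well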
# Numbers stand for hits; – = inactive; ? = inconclusive; · = no result given. Rows were chosen to be rich in hits. Some 9.4% of all compounds tested hit in one or more screens of this group.
SMILES,CSC inhib,Mdm2 MdmX PPI,SKKanGAS inh,L major viab,Beta cell apopt,T cruzi repl
CC(C)N1CCN(Cc2ccc(C#CCCO)cc2)CC1CCO (stereo unspecified),–,–,–,–,–,–
Cn1nc(C(=O)Nc2ccc(S(=O)(=O)N3CCCCC3)cc2)c2ccccc2c1=O,–,–,–,–,–,–
CCOc1ccc(NS(=O)(=O)c2cc(NC(=O)CCS(=O)(=O)c3ccc(C)cc3)ccc2OC)cc1,–,–,–,60.2,–,–
CSc1ccc(CN(C)CCc2ccccn2)cc1,–,–,–,·,·,59
Cc1ccc([N+](=O)[O-])c(NC2OC(CO)C(O)C2O)c1 (stereo unspecified),–,–,–,–,–,–
C[C@]12c3[nH]c4ccc(Cl)cc4c3CCN1C(=O)[C@@H](CC(=O)NCc1cccc(C(F)(F)F)c1)C[C@@H]2C(=O)N1CCOCC1,·,–,·,·,·,·
COc1ccccc1NS(=O)(=O)c1cc(NC(=O)c2ccco2)ccc1N1CCOCC1,–,–,–,100,–,–
Cn1cc(CCC(=O)NC2CC(C)(C)Cc3c2cnn3-c2ccc(F)cc2)cn1 (stereo unspecified),·,–,–,·,·,–
CCn1cc(C(=O)NCc2ccco2)c(=O)c2cc(S(=O)(=O)N3CCCCCC3)ccc21,–,–,–,–,–,–
O=C(/C=C/c1ccccc1Cl)N1CCN(c2ncccn2)CC1,–,–,–,58.9,–,–
Cc1no[n+]([O-])c1COc1ccc(/C=N/n2nnnc2N)cc1,–,–,–,57,–,–
CC(=O)N1CCC(C(=O)NC2CCCc3c2cnn3-c2cc(F)cc(F)c2)CC1 (stereo unspecified),–,–,–,·,–,–
CCc1cc2c(C)cc(=O)oc2cc1OC(=O)C1CCCN1C(=O)OC(C)(C)C (stereo unspecified),–,–,–,89,·,–
Cc1ccc(Cn2cc(/C=N/NC(=O)Cc3nnc(NC(=O)c4ccc(C)cc4)s3)c3ccccc32)cc1,–,–,58,–,–,–
Cc1cc(C(=O)CN2CCCC(C)C2)c(C)n1-c1ccc(F)cc1 (stereo unspecified),–,–,–,73.5,–,–
COC(=O)Cn1cnc2c(nnn2-c2ccc(OC)cc2)c1=O,–,–,–,·,–,–
CCc1ccc(C(C)NC(=O)c2cccs2)cc1 (stereo unspecified),–,–,–,·,·,–
CCCCn1c(=NC(=O)c2ccco2)c(C(=O)OCC)cc2c(=O)n3ccccc3nc21,–,–,–,51,·,–
O=C(Nc1nc2ccccc2s1)c1ccc(F)cc1,–,–,–,–,·,–
CCOc1ccc(OCCOCCN2CCCC2)cc1,–,–,–,·,–,–
O=S(=O)(NCC(c1cccnc1)N1CCN(Cc2ccccc2)CC1)c1cc(F)ccc1F (stereo unspecified),–,–,–,·,–,59
COCC1CCN(C(=O)c2ccc3oc(Cc4ccc(Cl)cc4)nc3c2)C1 (stereo unspecified),–,–,–,·,–,–
O=C(NCCc1ccccc1)c1cc(-c2ccccc2)c(N2CCOCC2)s1,81,–,–,·,–,–
CCOC(=O)c1cn(C2CC2)c2c(F)c(F)c(F)cc2c1=O,·,–,–,–,–,–
Cc1cc(C)nc(-n2ncc3c2CC(c2cccc(Cl)c2)CC3=O)n1 (stereo unspecified),81.1,–,–,–,–,–
SMILES,CSC inhib,Mdm2 MdmX PPI,SKKanGAS inh,L major viab,Beta cell apopt,T cruzi repl
COc1cccc(N2CCN(C(=O)CCNS(=O)(=O)c3ccc(F)c(F)c3)CC2)c1,–,–,·,·,–,·
Cc1cc(C)n(CC(=O)NC2C(=O)N3C(C(=O)O)=C(CSc4nnc(C)s4)CSC23)n1 (stereo unspecified),–,–,·,–,–,–
COC(=O)c1cc2sc(Cl)cc2n1CC(=O)N1CCCc2ccccc21,–,–,–,–,–,–
Cc1cc(C(=O)CCl)c(C)n1-c1cccc(S(=O)(=O)N2CCOCC2)c1,–,–,–,100.6,–,–
CC(C)CC(NC(=O)C(NC(=O)C(Cc1ccc(OCc2ccccc2)cc1)NC(=O)OC(C)(C)C)C(C)C)C(N)=O (stereo unspecified),137.7,–,–,–,–,–
Cc1cccc(NC(=S)N2CCC(C(N)=O)(N3CCCCC3)CC2)c1C,–,–,–,–,–,–
CC(=O)c1c(C)[nH]c(C(=O)OCC(=O)Nc2ccc(Cl)cc2[N+](=O)[O-])c1C,–,–,–,–,112.6,–
Cc1ccc(OCc2ccc(C(=O)NCc3cccnc3)cc2)cc1C,–,–,–,–,–,–
CCOC(=O)c1c(C)n(C)c2c1cc(OC(C)=O)c1ccccc12,–,–,–,·,–,–
CCc1nc2ccc(C(=O)O)cc2nc1CC,–,–,–,50.5,–,–
C/C(=N\NC(=O)COc1ccccc1-c1ccccc1)c1cccnc1,–,–,–,–,–,–
Cc1cc(Br)ccc1OCCOCCN1CCCC1,–,–,–,·,·,–
Cc1cc2cc(C)c(NCCNC(=O)c3ccccc3)nc2cc1C,–,–,–,–,–,–
Nc1nc(NCCOCCO)nc(N2CCCCCC2)c1[N+](=O)[O-],–,–,76.8,·,–,–
CNC(=S)N(Cc1ccc(OC)cc1)C1CC(=O)N(c2ccc(Cl)cc2)C1=O (stereo unspecified),–,–,–,52,–,–
Cc1cccc(-n2c(SCC(=O)NCc3ccc4c(c3)OCO4)nc3ccccc3c2=O)c1,–,–,–,96,–,–
COc1ccccc1-n1c(SCC(=O)Nc2ccc(Br)cc2)nc(O)cc1=O,–,–,64.2,·,·,–
Cc1ccccc1C(=O)Nc1ccc(C(=O)NNC(=O)CCCOc2ccc(Cl)cc2Cl)cc1,–,–,–,–,–,–
Fc1cccc(Cc2noc(CN3CCSCC3)n2)c1,–,–,–,–,–,–
Cc1cccc(C)c1Nc1c(-c2ccsc2)nc2ncccn12,–,–,–,80.2,–,–
Cc1cc(Cl)cc(Cl)c1OCCCCN(C)C,·,–,–,85.9,–,–
COC(=O)c1cn(C(=O)c2cccc(Br)c2)c2ccccc12,–,–,–,·,–,–
Nc1nc(N)c(Cc2ccc(Cl)cc2Cl)c(N)n1,–,–,–,64,–,–
Cc1ccc(CSc2ncnc3c2cnn3Cc2ccccc2)cc1,–,–,64.8,–,–,–
